Experimental data from ChEMBL document CHEMBL4024790 (J Med Chem, 2018).

Assays:
Cytochrome P450 2D6 = Cytochrome P450 2D6 (Homo sapiens, UniProt P10635); assay: Time-dependant inhibition of recombinant human CYP2D6; assay type: ADME; conditions: recombinant enzyme
Canis familiaris = organism: Canis familiaris; assay: Cardiotoxicity in dog up to 1 month by microscopic method; assay type: toxicity, Canis lupus familiaris
[1] = Ratio of unbound brain concentration to unbound plasma concentration in sc dosed CD-1 mouse; assay type: ADME, organism-based; conditions: brain and plasma, read-out: K(p,uu,brain)
In short: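 Compound given sc to mice, iv and/or sc to rats, po to dogs and sc to monkeys; sc doses as a solution in 20% SBE-BCD + 2 molar equiv 1N HCl. Plasma, whole brain and CSF taken at matched times from 2 min to 24 h and quantified by LC-MS/MS. Fraction unbound in plasma and brain homogenate (diluted 4-fold, dilution factor 5 applied) by 6 h equilibrium dialysis against phosphate buffer at 37°C.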

[2] = target: T1, cGMP-dependent 3',5'-cyclic phosphodiesterase (Rattus norvegicus, UniProt Q01062); assay: Displacement of radiolabeled 4-(azetidin-1-yl)-3-[5-[4-(trifluoromethyl)phenyl]-1H-pyrazol-4-yl]-1-(tritritiomethyl)pyrazolo[3,4-d]pyrimidine from PDE2A in rat striatal membranes after 30 mins by liquid scintillation counting method; assay type: cell membranes, Striatum, Membrane
T1 sequence (Q01062 whole entry): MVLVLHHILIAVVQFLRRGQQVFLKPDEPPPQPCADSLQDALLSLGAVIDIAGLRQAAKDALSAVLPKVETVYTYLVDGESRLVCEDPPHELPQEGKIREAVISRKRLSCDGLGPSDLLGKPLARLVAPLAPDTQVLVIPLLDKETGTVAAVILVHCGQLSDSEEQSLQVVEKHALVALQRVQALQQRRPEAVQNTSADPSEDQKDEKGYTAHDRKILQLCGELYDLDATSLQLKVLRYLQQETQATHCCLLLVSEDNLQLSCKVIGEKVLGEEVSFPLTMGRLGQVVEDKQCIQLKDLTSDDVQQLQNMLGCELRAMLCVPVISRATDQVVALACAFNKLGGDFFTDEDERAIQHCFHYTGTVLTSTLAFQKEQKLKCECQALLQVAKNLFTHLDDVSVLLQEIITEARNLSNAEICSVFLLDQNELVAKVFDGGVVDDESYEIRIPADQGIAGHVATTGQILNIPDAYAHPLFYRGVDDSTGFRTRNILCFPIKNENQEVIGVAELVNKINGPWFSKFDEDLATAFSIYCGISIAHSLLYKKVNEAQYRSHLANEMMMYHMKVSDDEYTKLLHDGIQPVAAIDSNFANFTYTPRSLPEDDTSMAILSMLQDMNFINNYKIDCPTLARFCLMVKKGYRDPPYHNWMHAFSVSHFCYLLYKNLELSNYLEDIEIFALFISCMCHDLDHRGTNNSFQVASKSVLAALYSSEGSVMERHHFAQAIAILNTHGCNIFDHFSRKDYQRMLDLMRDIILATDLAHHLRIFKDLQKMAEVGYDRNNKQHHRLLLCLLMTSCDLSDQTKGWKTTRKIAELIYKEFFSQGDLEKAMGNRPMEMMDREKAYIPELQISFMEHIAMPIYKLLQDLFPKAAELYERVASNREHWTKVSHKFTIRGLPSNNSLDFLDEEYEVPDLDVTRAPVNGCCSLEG

Aldehyde oxidase = target: T2, Aldehyde oxidase (Homo sapiens, UniProt Q06278); assay: Drug metabolism assessed as aldehyde oxidase (unknown origin)-mediated metabolite formation; assay type: ADME
T2 sequence (Q06278 whole entry): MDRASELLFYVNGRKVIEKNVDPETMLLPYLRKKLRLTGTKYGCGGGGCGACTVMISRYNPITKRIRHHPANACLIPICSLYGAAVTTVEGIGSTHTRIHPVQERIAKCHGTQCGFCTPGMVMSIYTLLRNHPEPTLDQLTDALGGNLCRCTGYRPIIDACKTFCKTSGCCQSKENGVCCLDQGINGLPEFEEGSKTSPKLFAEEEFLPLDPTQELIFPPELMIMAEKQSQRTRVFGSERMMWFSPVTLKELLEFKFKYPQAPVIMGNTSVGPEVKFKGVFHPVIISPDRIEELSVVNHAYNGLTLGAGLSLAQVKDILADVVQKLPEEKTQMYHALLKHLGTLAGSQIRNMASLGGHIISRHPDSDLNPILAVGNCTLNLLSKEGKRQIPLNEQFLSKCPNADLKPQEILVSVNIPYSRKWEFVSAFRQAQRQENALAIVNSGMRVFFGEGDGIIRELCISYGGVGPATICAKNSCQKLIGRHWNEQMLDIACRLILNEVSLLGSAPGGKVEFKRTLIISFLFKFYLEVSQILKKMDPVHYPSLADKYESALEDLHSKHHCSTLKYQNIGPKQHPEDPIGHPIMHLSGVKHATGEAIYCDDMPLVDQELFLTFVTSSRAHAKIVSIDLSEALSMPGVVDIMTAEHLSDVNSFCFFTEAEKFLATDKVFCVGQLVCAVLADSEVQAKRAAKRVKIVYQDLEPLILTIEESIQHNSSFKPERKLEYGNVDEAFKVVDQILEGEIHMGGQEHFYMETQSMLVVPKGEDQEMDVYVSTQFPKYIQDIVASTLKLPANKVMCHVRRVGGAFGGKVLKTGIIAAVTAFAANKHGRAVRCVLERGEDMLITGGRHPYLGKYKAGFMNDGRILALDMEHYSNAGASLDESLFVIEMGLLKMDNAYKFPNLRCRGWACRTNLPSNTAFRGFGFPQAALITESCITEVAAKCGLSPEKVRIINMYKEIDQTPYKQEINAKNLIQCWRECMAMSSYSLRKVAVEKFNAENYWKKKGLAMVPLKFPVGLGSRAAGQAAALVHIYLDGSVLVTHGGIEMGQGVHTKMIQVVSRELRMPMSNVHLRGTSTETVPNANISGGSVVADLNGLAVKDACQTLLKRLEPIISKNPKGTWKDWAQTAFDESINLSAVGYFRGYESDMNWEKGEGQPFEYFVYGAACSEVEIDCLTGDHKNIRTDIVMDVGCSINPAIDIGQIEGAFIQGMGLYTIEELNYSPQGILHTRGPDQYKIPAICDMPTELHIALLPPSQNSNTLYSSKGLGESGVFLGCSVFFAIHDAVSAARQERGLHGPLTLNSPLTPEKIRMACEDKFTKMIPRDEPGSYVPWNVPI

Rattus norvegicus = assay: Effect on habituated locomotor activity in Long Evans rat at 0.32 to 3.2 mg/kg, sc; assay type: ADME, organism-based; conditions: in vivo
In short: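 Rats dosed SC at 0.32, 1.0 and 3.2 mg/kg; conditioned avoidance responding also run in combination with risperidone 0.032 mg/kg.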

Liver = assay: Drug metabolism in dog liver microsomes assessed as 1-(7-methyl-5-(1-methyl-5-(5-(trifluoromethyl)pyridin-2-yl)-1H-pyrazol-4-yl)imidazo[1,5-f][1,2,4]triazin-4-yl)azetidin-3-ol formation at 1 to 50 uM after 1 hr by LC-MS/MS analysis; assay type: ADME, Canis lupus familiaris, microsome
In short: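 Rat, dog or human liver microsomes or hepatocytes (P450 0.35–0.5 µM final) incubated with compound at 1, 10 or 50 µM in 100 mM phosphate buffer with 1 mM NADP regenerating system, 37°C for 1 h; quenched with 4 volumes acetonitrile, centrifuged, supernatant evaporated, reconstituted in 5% aqueous acetonitrile and analysed by reversed-phase LC.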

Cytochrome P450 2D6, sequence (P10635 whole entry): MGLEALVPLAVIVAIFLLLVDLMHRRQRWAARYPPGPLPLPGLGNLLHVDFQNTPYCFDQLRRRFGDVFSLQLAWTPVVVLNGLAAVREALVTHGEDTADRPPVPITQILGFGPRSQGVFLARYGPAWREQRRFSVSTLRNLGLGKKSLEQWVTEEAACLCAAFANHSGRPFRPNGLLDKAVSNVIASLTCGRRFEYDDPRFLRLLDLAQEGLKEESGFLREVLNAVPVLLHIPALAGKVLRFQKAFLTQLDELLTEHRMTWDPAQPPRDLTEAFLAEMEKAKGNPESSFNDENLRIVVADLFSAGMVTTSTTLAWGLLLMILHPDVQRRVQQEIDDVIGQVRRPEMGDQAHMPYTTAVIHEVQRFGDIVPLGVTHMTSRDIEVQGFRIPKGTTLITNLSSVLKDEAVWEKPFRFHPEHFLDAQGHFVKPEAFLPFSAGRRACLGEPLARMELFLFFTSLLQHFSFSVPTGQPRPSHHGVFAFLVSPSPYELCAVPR

Cc1nc(-c2cnn(C)c2-c2ccc(C(F)(F)F)cn2)c2c(N3CCC3)ncnn12 [PF-05180999]
TDI (Cytochrome P450 2D6): Not Active | Activity (Canis familiaris): Non-Toxic | Kp uu [1]: 0.51 | Ki [2]: 4.2 nM | Drug metabolism (Aldehyde oxidase): Metabolite_Notdetected | Activity (Rattus norvegicus): Non-Toxic | Drug metabolism (Liver): Metabolite_Detected
